One block for each compound: values may come before it. The source made the active and inactive calls. The rule behind the calls is not given here.
Experiments:
Escherichia coli [1] = assay: Selectivity ratio of Kd for Escherichia coli H69-UUU RNA to Kd for wild type Escherichia coli H69 RNA
[2] = Binding affinity to Escherichia coli A-site 16s rRNA at pH 7 after 30 mins by ESI-MS analysis; conditions: read-out: Kd(app)
Procedure, shortened: (§1)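 ESI-MS titration of free amidated peptide (0–120 μM) with 1–3 μM RNA (50 μL) in 150 mM ammonium acetate, pH 7.0 or 5.2, 25% 2-propanol. Summed peak areas of complexes (1:1, 1:2, Na+/K+ adducts) over free plus complexed RNA give fraction bound, either per charge state (4−, 5−) or all states. Apparent Kd comes from a quadratic fit, three independent experiments.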

[3] = Binding affinity to Escherichia coli helix 31 at pH 7 after 30 mins by ESI-MS analysis; conditions: read-out: Kd(app); procedure, shortened: as §1
[4] = Binding affinity to human H69 RNA at pH 7 after 30 mins by ESI-MS analysis; conditions: read-out: Kd(app); procedure, shortened: as §1
Escherichia coli [5] = assay: Ratio of apparent Kd for wild type Escherichia coli H69-UUU RNA at 4- charge state at pH 5.2 to apparent Kd for wild type Escherichia coli H69-UUU RNA at 4- charge state at pH 7
Procedure, shortened: (§2)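 The ratio compares apparent Kd for the 4− charge-state 1:1 complex from ESI-MS titrations at pH 5.2 and pH 7.0. Conditions: 150 mM ammonium acetate, 25% 2-propanol, 1–3 μM RNA, 0–120 μM amidated peptide, quadratic fit.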

Escherichia coli [6] = assay: Ratio of apparent Kd for wild type Escherichia coli H69 RNA at 4- charge state at pH 5.2 to apparent Kd for wild type Escherichia coli H69 RNA at 4- charge state at pH 7; procedure, shortened: as §2
[7] = Binding affinity to wild type Escherichia coli H69 RNA at 4- charge state at pH 5.2 after 30 mins by ESI-MS analysis; conditions: read-out: Kd(app); procedure, shortened: as §1
[8] = Binding affinity to Escherichia coli H69-UUU RNA at 4- charge state at pH 5.2 after 30 mins by ESI-MS analysis; conditions: read-out: Kd(app); procedure, shortened: as §1
Escherichia coli [9] = assay: Selectivity ratio of apparent Kd for Escherichia coli H69-2(pseudouridine)U RNA at 4- charge state at pH 7 to apparent Kd for wild type Escherichia coli H69 RNA at 4- charge state at pH 7
Procedure, shortened: (§3)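 The ratio compares apparent Kd for each RNA with that for modified wild-type H69, both for 1:1 complexes from ESI-MS at pH 7.0. Conditions: 150 mM ammonium acetate, 25% 2-propanol, 1–3 μM RNA, 0–120 μM amidated peptide, fraction bound fitted by a quadratic equation.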

Escherichia coli [10] = assay: Selectivity ratio of apparent Kd for Escherichia coli H69-pseudouridineUpseudouridine RNA at 4- charge state at pH 7 to apparent Kd for wild type Escherichia coli H69 RNA at 4- charge state at pH 7
Escherichia coli [11] = assay: Selectivity ratio of apparent Kd for Escherichia coli H69-U2(pseudouridine) RNA at 4- charge state at pH 7 to apparent Kd for wild type Escherichia coli H69 RNA at 4- charge state at pH 7; procedure, shortened: as §3
Escherichia coli [12] = assay: Selectivity ratio of apparent Kd for Escherichia coli H69-UUU RNA at 4- charge state at pH 7 to apparent Kd for wild type Escherichia coli H69 RNA at 4- charge state at pH 7; procedure, shortened: as §3
[13] = Binding affinity to Escherichia coli H69-2(pseudouridine)U RNA at 4- charge state at pH 7 after 30 mins by ESI-MS analysis; conditions: read-out: Kd(app); procedure, shortened: as §1
[14] = Binding affinity to Escherichia coli H69-pseudouridineUpseudouridine RNA at 4- charge state at pH 7 after 30 mins by ESI-MS analysis; conditions: read-out: Kd(app)
Procedure, shortened: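 ESI-MS on a tandem quadrupole instrument: 1–3 μM RNA with 0–120 μM amidated peptide in 150 mM ammonium acetate, pH 7.0, 25% 2-propanol. Summed peak areas of free RNA and 1:1 complex (with Na+/K+ adducts) at the 4− charge state were used to get the fraction bound. Apparent Kd came from a quadratic-equation non-linear fit. Three independent experiments were run.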

[15] = Binding affinity to Escherichia coli H69-U2(pseudouridine) RNA at 4- charge state at pH 7 after 30 mins by ESI-MS analysis; conditions: read-out: Kd(app); procedure, shortened: as §1
[16] = Binding affinity to Escherichia coli H69-UUU RNA at 4- charge state at pH 7 after 30 mins by ESI-MS analysis; conditions: read-out: Kd(app); procedure, shortened: as §1
[17] = Selectivity ratio of apparent Kd for human H69 RNA at pH 7 to apparent Kd for wild type Escherichia coli H69 RNA at pH 7; procedure, shortened: as §3
Escherichia coli [18] = assay: Selectivity ratio of apparent Kd for Escherichia coli A-site 16s rRNA at pH 7 to apparent Kd for wild type Escherichia coli H69 RNA at pH 7; procedure, shortened: as §3
Escherichia coli [19] = assay: Selectivity ratio of apparent Kd for Escherichia coli helix 31 at pH 7 to apparent Kd for wild type Escherichia coli H69 RNA at pH 7; procedure, shortened: as §3
Escherichia coli [20] = assay: Binding affinity to wild type Escherichia coli Qdot-labeled H69 RNA after 16 hrs by fluorescein-based bead assay
Procedure, shortened: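 1 nM fluorescein-H69 was pre-incubated 1 h with 1 nM anti-fluorescein Qdot 655, then with beads for 16 h at 4 °C. Beads were washed, and red and green per-bead pixel intensities (1–255 scale) quantified against no-peptide beads.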

Homo sapiens [21] = species: Homo sapiens; assay: Binding affinity to human 5'-fluorescein-tagged 18s RNA after 24 hrs by fluorescein-based bead assay
Procedure, shortened: (§4)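 TentaGel beads carrying peptide with a free N-terminus were blocked 3 h in SuperBlock (PBS, 0.05% Tween-20) and water-washed. About 10–12 beads were incubated with 15 μL of 1 μM 5′-fluorescein-labelled RNA in 10 mM HEPES for 24 h at 4 °C with shaking, repeated 4× with fresh RNA. Beads were water-washed and imaged by fluorescence microscopy. Peptide-free beads gave background.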

Homo sapiens [22] = species: Homo sapiens; assay: Binding affinity to human 5'-fluorescein-tagged TAR RNA after 24 hrs by fluorescein-based bead assay; procedure, shortened: as §4
Escherichia coli [23] = assay: Binding affinity to wild type Escherichia coli 5'-fluorescein-tagged H69 RNA after 24 hrs by fluorescein-based bead assay relative to control; procedure, shortened: as §4

Compound: NC[C@@H]1O[C@H](O[C@H]2[C@@H](O)[C@H](O[C@@H]3[C@@H](O)[C@H](N)C[C@H](N)[C@H]3O[C@H]3O[C@H](CO)[C@@H](O)[C@H](O)[C@H]3N)O[C@@H]2CO)[C@H](N)[C@@H](O)[C@@H]1O
Selectivity ratio (Escherichia coli [1]): 2

Compound: H-NQVANHQ-NH2
Kd [2]: 49 µM
Kd [3]: 33 µM
Kd [4]: 50 µM
Ratio (Escherichia coli [5]): 1.6
Ratio (Escherichia coli [6]): 2.8
Kd [7]: 34 µM
Kd [8]: 31 µM
Selectivity ratio (Escherichia coli [9]): 2.3
Selectivity ratio (Escherichia coli [10]): 2.3
Selectivity ratio (Escherichia coli [11]): 2.3
Selectivity ratio (Escherichia coli [12]): 1.6
Kd [13]: 28 µM
Kd [14]: 28 µM
Kd [15]: 28 µM
Kd [16]: 19 µM
Selectivity ratio [17]: 4
Selectivity ratio (Escherichia coli [18]): 4
Selectivity ratio (Escherichia coli [19]): 3

Activity (Escherichia coli [20]): Active
Activity (Homo sapiens [21]): inactive
Activity (Homo sapiens [22]): inactive
Activity (Escherichia coli [23]): Active
Compound: H-NQVANHQ-OH

Activity (Escherichia coli [20]): Active
Activity (Homo sapiens [22]): Active
Activity (Escherichia coli [23]): Active
Compound: H-STYTSVS-OH
